Data from ChEMBL document CHEMBL5390206, “Ormosianines A-P, Structurally Diverse Quinolizidine Alkaloids with AChE Inhibitory Effects from Ormosia yunnanensis” (J Nat Prod, 2023).

Test: Inhibition of AchE in fly head nerve cells using acetylthiocholine iodide as substrate preincubated for 20 mins followed by substrate addition and measured every 30s for 1 hr by DTNB reagent based Ellman's spectrophotometric method
Conditions: Diptera, Nerve cell
Outline: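 Modified spectrophotometric AChE method, with chlorpyrifos and huperzine A run alongside as positive controls.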

In order of rising IC50:
1. CCOP(=S)(OCC)Oc1nc(Cl)c(Cl)cc1Cl [CHLORPYRIFOS]  0.0233 µM
2. C/C=C1\[C@H]2C=C(C)C[C@]1(N)c1ccc(=O)[nH]c1C2 [HUPERZINE A]  0.12 µM
3. O=C1C(CCCO)=C[C@H]2C[C@]1([C@@H]1CCCCN1)CN1CCCC[C@@H]21  1.55 µM
4. C1=C2CCCN3CN4CCCC[C@@H]4[C@]4(C[C@@H]1[C@H]1CCCCN1C4)[C@@H]23  5.23 µM
5. C1CC[C@H]([C@]23C[C@@H](C[C@@H]4CCCN[C@H]42)[C@H]2CCCCN2C3)NC1  5.56 µM
6. CC(=O)N1CCCC[C@H]1[C@@]12C[C@@H](C[C@H]3CCCN[C@@H]31)[C@H]1CCCCN1C2  5.65 µM
7. CC(=O)N1CCCC[C@@H]1[C@]12C[C@H](C[C@@H]3CCCN[C@H]31)[C@H]1CCCCN1C2  8.48 µM
8. CC(=O)O[C@H]1CCN2C[C@@H]3C[C@@H](CN4C(=O)[C@H](O)CC[C@H]34)[C@@H]2C1  9.77 µM
9. C=CCCN1C[C@@H]2C[C@@H](Cn3c2cccc3=O)C1=O  12.8 µM
10. C=CCCN1C[C@@H]2C[C@@H](CN3C(=O)CCC[C@]23OC)C1=O  15.7 µM
11. CN1CCCC[C@H]1[C@@]12C[C@H](C[C@H]3CCCN[C@@H]31)[C@H]1CCCCN1C2  17 µM
12. C=CCCN1C[C@@H]2C[C@@H](CN3C(=O)CCC=C23)C1=O  20 µM
13. C=CCCN1C[C@@H]2C[C@@H](CN3C(=O)CC[C@H](O)[C@]23O)C1=O  29.6 µM
